Published values of several laboratories.
Each line is one published result; the experiments were not run side by side.
HDAC9: Histone deacetylase 9 (HDAC9, Homo sapiens, UniProt Q9UKV0)
PKN1: Serine/threonine-protein kinase N1 (PKN1, Homo sapiens, UniProt Q16512)
ADRB1: Beta-1 adrenergic receptor (ADRB1, Homo sapiens, UniProt P08588)

With `O=C(/C=C/c1cccc(OS(=O)(=O)Oc2ccc(C(F)(F)F)cc2)c1)NO` the inhibition was 13% (HDAC9; enzyme activity, inhibitor, fluorescence; 10 µM).
`Cc1cc([C@@H](C)Nc2ccccc2C(=O)O)c2nc(N3CCC(F)(F)CC3)c(C#N)c(=O)n2c1` has a remaining binding of 70% (NUAK family SNF1-like kinase 2 (NUAK2, Homo sapiens, UniProt Q9H093); binding, competition with immobilised ligand; 10 µM).
With `O=C(NO)c1cc(F)cc(OS(=O)(=O)Oc2ccccc2)c1` the inhibition was 33% (HDAC9; enzyme activity, inhibitor, fluorescence; 10 µM).
With `C=CC(=O)N1CCC(COCC(=O)N2CCN(c3nc(-c4cnc(N)nc4C(F)F)nc(N4CCOC[C@@H]4C)n3)CC2)CC1` the remaining binding was 100% (PKN1; binding, competition with immobilised ligand; 1 µM).
`N=c1c[n+](N2CCOCC2)[n-]o1` has a KI (inactivation) of 4 µM (NAD-dependent protein deacylase sirtuin-5, mitochondrial (SIRT5, Homo sapiens, UniProt Q9NXA8); enzyme activity, inhibitor).
For `C[C@H]1O[C@H](O[C@H]2[C@H](O)[C@@H](O)[C@@H](O[C@H]3[C@H](O)[C@@H](O)C(O)O[C@@H]3CO)O[C@@H]2CO)[C@H](O)[C@@H](O)[C@@H]1N[C@H]1C=C(CO)[C@@H](O)[C@H](O)[C@H]1O` (some centres unmarked), the inhibition was 97.5% (Pancreatic alpha-amylase (Homo sapiens, UniProt P04746); enzyme activity, inhibitor; 200 µg/mL).
With `COc1cc(-c2cncc3c2CN(C)Cc2cc(N4CCNCC4)ccc2-3)cc(OC)c1OC` the remaining activity was 102% (PKN1; enzyme activity, inhibitor; 1 µM).
The inhibition of `CC(C)OC(=O)CNc1cccc(CN(Cc2ccc(-n3cccn3)cc2)S(=O)(=O)c2cccnc2)n1` is reported as 0% (ADRB1; ligand displacement, radioligand; 10 µM).
`O=C(NO)c1cncc(OS(=O)(=O)Oc2ccc(-n3ccnc3)cc2)c1` gave an inhibition of 49% (HDAC9; enzyme activity, inhibitor, fluorescence; 10 µM).
With `O=C(O)CNc1cccc(CN(Cc2ccc(-n3cccn3)cc2)S(=O)(=O)c2cccnc2)n1` the inhibition was 2% (ADRB1; ligand displacement, radioligand; 10 µM).
For `CNc1ncc2c(/C=C/C(=O)N3CCC(OC)CC3)nn(Cc3cccc(C(F)(F)F)c3)c2n1`, the remaining activity was 99% (Cyclin-dependent kinase 18, with cyclin Y (CDK18, Homo sapiens, UniProt Q07002); enzyme activity, inhibitor, radiometric; 1 µM).
